Test results reported in ChEMBL document CHEMBL1134286, “Novel erythromycin derivatives with aryl groups tethered to the C-6 position are potent protein synthesis inhibitors and active against multidrug-resistant respiratory pathogens” (J Med Chem, 2001).
Converted amounts (≈) assume the structure as drawn.

Tests used:
Assay type in all cases: functional
Streptococcus pneumoniae [1] = experiment: Minimum inhibitory concentration against Streptococcus pneumoniae 5649 efflux
How it was run: (§1)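 MICs were determined by agar dilution following National Committee for Clinical Laboratory Standards recommendations. Values are in µg/mL.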

[2] = Minimum inhibitory concentration against Haemophilus influenzae DILL Amp-R; how it was run: as §1
Staphylococcus aureus [3] = experiment: Minimum inhibitory concentration against Staphylococcus aureus ATCC 6538PEry-S; settings: ATCC 6538P; how it was run: as §1
[4] = Minimum inhibitory concentration against Streptococcus pneumoniae 5737 MLSB; how it was run: as §1
[5] = Minimum inhibitory concentration against Streptococcus pyogenes EES 61 Ery-S; how it was run: as §1
Streptococcus pneumoniae [6] = experiment: Minimum inhibitory concentration against Streptococcus pneumoniae ATCC 6303 Ery-S; how it was run: as §1
[7] = Minimum inhibitory concentration against Streptococcus pyogenes 930MLSB; how it was run: as §1
Staphylococcus aureus [8] = experiment: Minimum inhibitory concentration against Staphylococcus aureus A 5177 MLSB-i; how it was run: as §1
[9] = Minimum inhibitory concentration against Streptococcus pyogenes PIU2548 efflux; how it was run: as §1
Staphylococcus aureus [10] = experiment: Minimum inhibitory concentration against Staphylococcus aureus A 5278 MLSB-c; how it was run: as §1

MIC (Streptococcus pneumoniae [1]) [µg/mL]	MIC [2] [µg/mL]	MIC (Staphylococcus aureus [3]) [µg/mL]	MIC [4] [µg/mL]	MIC [5] [µg/mL]	MIC (Streptococcus pneumoniae [6]) [µg/mL]	MIC [7] [µg/mL]	MIC (Staphylococcus aureus [8]) [µg/mL]	MIC [9] [µg/mL]	MIC (Staphylococcus aureus [10]) [µg/mL]	SMILES
4 (≈ 5.66 µM)	16 (≈ 22.6 µM)	3.1 (≈ 4.39 µM)	> 64	0.5 (≈ 0.707 µM)	0.25 (≈ 0.354 µM)	> 64	1.56 (≈ 2.21 µM)	4 (≈ 5.66 µM)	> 100	CC[C@H]1OC(=O)[C@H](C)C(=O)[C@H](C)[C@@H](O[C@@H]2O[C@H](C)C[C@H](N(C)C)[C@H]2O)[C@](C)(OCCNCc2ccccc2)C[C@@H](C)C(=O)[C@H](C)[C@@H](O)[C@]1(C)O
2 (≈ 2.39 µM)	8 (≈ 9.56 µM)	0.39 (≈ 0.466 µM)	4 (≈ 4.78 µM)	0.03 (≈ 0.0358 µM)	0.125 (≈ 0.149 µM)	32 (≈ 38.2 µM)	0.2 (≈ 0.239 µM)	2 (≈ 2.39 µM)	> 100	CC[C@H]1OC(=O)[C@H](C)C(=O)[C@H](C)[C@@H](O[C@@H]2O[C@H](C)C[C@H](N(C)C)[C@H]2O)[C@](C)(OC/C=C/c2cnc3ccccc3c2)C[C@@H](C)C(=O)[C@H](C)[C@H]2N(CCN(C)C)C(=O)O[C@]12C
0.5 (≈ 0.652 µM)	2 (≈ 2.61 µM)	0.05 (≈ 0.0652 µM)	1 (≈ 1.3 µM)	0.03 (≈ 0.0391 µM)	0.015 (≈ 0.0196 µM)	4 (≈ 5.22 µM)	0.05 (≈ 0.0652 µM)	0.5 (≈ 0.652 µM)	> 100	CC[C@H]1OC(=O)[C@H](C)C(=O)[C@H](C)[C@@H](O[C@@H]2O[C@H](C)C[C@H](N(C)C)[C@H]2O)[C@](C)(OC/C=C/c2ccc3nnccc3c2)C[C@@H](C)C(=O)[C@H](C)[C@H]2NC(=O)O[C@@]21C
2 (≈ 2.73 µM)	2 (≈ 2.73 µM)	0.2 (≈ 0.273 µM)	> 128	0.03 (≈ 0.041 µM)	0.03 (≈ 0.041 µM)	> 128	0.39 (≈ 0.533 µM)	2 (≈ 2.73 µM)	> 100	CC[C@H]1OC(=O)[C@H](C)C(=O)[C@H](C)[C@@H](O[C@@H]2O[C@H](C)C[C@H](N(C)C)[C@H]2O)[C@](C)(OCCNCc2ccccc2)C[C@@H](C)C(=O)[C@H](C)[C@H]2NC(=O)O[C@@]21C
0.25 (≈ 0.326 µM)	1 (≈ 1.31 µM)	0.05 (≈ 0.0653 µM)	1 (≈ 1.31 µM)	0.004 (≈ 0.00522 µM)	0.004 (≈ 0.00522 µM)	1 (≈ 1.31 µM)	0.05 (≈ 0.0653 µM)	0.25 (≈ 0.326 µM)	> 100	CC[C@H]1OC(=O)[C@H](C)C(=O)[C@H](C)[C@@H](O[C@@H]2O[C@H](C)C[C@H](N(C)C)[C@H]2O)[C@](C)(OC/C=C/c2ccc3ncccc3c2)C[C@@H](C)C(=O)[C@H](C)[C@H]2NC(=O)O[C@@]21C
1 (≈ 1.45 µM)	> 64	6.2 (≈ 8.96 µM)	32 (≈ 46.2 µM)	0.5 (≈ 0.723 µM)	1 (≈ 1.45 µM)	64 (≈ 92.5 µM)	6.2 (≈ 8.96 µM)	4 (≈ 5.78 µM)	> 100	CC[C@H]1OC(=O)[C@H](C)C(=O)[C@H](C)[C@@H](O[C@@H]2O[C@H](C)C[C@H](N(C)C)[C@H]2O)[C@](C)(OCCCc2ccccc2)C[C@@H](C)C(=O)[C@H](C)[C@@H](O)[C@]1(C)O
0.5 (≈ 0.766 µM)	> 128	6.2 (≈ 9.5 µM)	> 128	0.5 (≈ 0.766 µM)	0.5 (≈ 0.766 µM)	> 128	6.2 (≈ 9.5 µM)	2 (≈ 3.06 µM)	> 100	C=CCO[C@]1(C)C[C@@H](C)C(=O)[C@H](C)[C@H]2N(C)C(=O)O[C@]2(C)[C@@H](CC)OC(=O)[C@H](C)C(=O)[C@H](C)[C@H]1O[C@@H]1O[C@H](C)C[C@H](N(C)C)[C@H]1O
0.5 (≈ 0.753 µM)	32 (≈ 48.2 µM)	1.56 (≈ 2.35 µM)	> 128	0.25 (≈ 0.377 µM)	0.25 (≈ 0.377 µM)	> 128	1.56 (≈ 2.35 µM)	4 (≈ 6.03 µM)	> 100	C=CCO[C@]1(C)C[C@@H](C)C2=NCCN3C(=O)O[C@](C)([C@@H](CC)OC(=O)[C@H](C)C(=O)[C@H](C)[C@H]1O[C@@H]1O[C@H](C)C[C@H](N(C)C)[C@H]1O)[C@H]3[C@H]2C
4 (≈ 5.55 µM)	64 (≈ 88.8 µM)	6.2 (≈ 8.6 µM)	> 128	2 (≈ 2.77 µM)	2 (≈ 2.77 µM)	> 128	6.2 (≈ 8.6 µM)	8 (≈ 11.1 µM)	> 100	CC[C@H]1OC(=O)[C@H](C)C(=O)[C@H](C)[C@@H](O[C@@H]2O[C@H](C)C[C@H](N(C)C)[C@H]2O)[C@](C)(OCCNCCc2ccccc2)C[C@@H](C)C(=O)[C@H](C)[C@@H](O)[C@]1(C)O
4 (≈ 4.71 µM)	4 (≈ 4.71 µM)	0.39 (≈ 0.459 µM)	32 (≈ 37.6 µM)	0.03 (≈ 0.0353 µM)	0.06 (≈ 0.0706 µM)	32 (≈ 37.6 µM)	6.2 (≈ 7.29 µM)	16 (≈ 18.8 µM)	> 100	CC[C@H]1OC(=O)[C@H](C)[C@@H](O[C@H]2C[C@@](C)(OC)[C@@H](O)[C@H](C)O2)[C@H](C)[C@@H](O[C@@H]2O[C@H](C)C[C@H](N(C)C)[C@H]2O)[C@](C)(OC/C=C/c2ccccc2)C[C@@H](C)C(=O)[C@H](C)[C@@H](O)[C@]1(C)O
2 (≈ 2.68 µM)	4 (≈ 5.36 µM)	0.2 (≈ 0.268 µM)	> 128	0.03 (≈ 0.0402 µM)	0.03 (≈ 0.0402 µM)	> 128	0.1 (≈ 0.134 µM)	2 (≈ 2.68 µM)	> 100	CC[C@H]1OC(=O)[C@H](C)C(=O)[C@H](C)[C@@H](O[C@@H]2O[C@H](C)C[C@H](N(C)C)[C@H]2O)[C@](C)(OCCNCCc2ccccc2)C[C@@H](C)C(=O)[C@H](C)[C@H]2NC(=O)O[C@@]21C
4 (≈ 4.44 µM)	8 (≈ 8.88 µM)	0.2 (≈ 0.222 µM)	128 (≈ 142 µM)	0.06 (≈ 0.0666 µM)	0.06 (≈ 0.0666 µM)	64 (≈ 71 µM)	3.1 (≈ 3.44 µM)	4 (≈ 4.44 µM)	> 100	CC[C@H]1OC(=O)[C@H](C)[C@@H](O[C@H]2C[C@@](C)(OC)[C@@H](O)[C@H](C)O2)[C@H](C)[C@@H](O[C@@H]2O[C@H](C)C[C@H](N(C)C)[C@H]2O)[C@](C)(OC/C=C/c2cnc3ccccc3c2)C[C@@H](C)C(=O)[C@H](C)[C@@H](O)[C@]1(C)O
1 (≈ 1.31 µM)	8 (≈ 10.4 µM)	0.39 (≈ 0.509 µM)	64 (≈ 83.6 µM)	0.125 (≈ 0.163 µM)	0.125 (≈ 0.163 µM)	16 (≈ 20.9 µM)	0.39 (≈ 0.509 µM)	1 (≈ 1.31 µM)	> 100	CC[C@H]1OC(=O)[C@H](C)C(=O)[C@H](C)[C@@H](O[C@@H]2O[C@H](C)C[C@H](N(C)C)[C@H]2O)[C@](C)(OC/C=C/c2ccc3ccccc3n2)C[C@@H](C)C(=O)[C@H](C)[C@H]2NC(=O)O[C@@]21C
2 (≈ 2.76 µM)	64 (≈ 88.4 µM)	1.56 (≈ 2.15 µM)	32 (≈ 44.2 µM)	0.5 (≈ 0.69 µM)	1 (≈ 1.38 µM)	32 (≈ 44.2 µM)	1.56 (≈ 2.15 µM)	2 (≈ 2.76 µM)	> 100	CC[C@H]1OC(=O)[C@H](C)C(=O)[C@H](C)[C@@H](O[C@@H]2O[C@H](C)C[C@H](N(C)C)[C@H]2O)[C@](C)(OC/C=C/c2ccc(Cl)cc2)C[C@@H](C)C(=O)[C@H](C)[C@@H](O)[C@]1(C)O
0.25 (≈ 0.321 µM)	4 (≈ 5.13 µM)	0.1 (≈ 0.128 µM)	1 (≈ 1.28 µM)	0.015 (≈ 0.0192 µM)	0.03 (≈ 0.0385 µM)	4 (≈ 5.13 µM)	0.1 (≈ 0.128 µM)	0.25 (≈ 0.321 µM)	> 100	CC[C@H]1OC(=O)[C@H](C)C(=O)[C@H](C)[C@@H](O[C@@H]2O[C@H](C)C[C@H](N(C)C)[C@H]2O)[C@](C)(OC/C=C/c2cnc3ccccc3c2)C[C@@H](C)C(=O)[C@H](C)[C@H]2N(C)C(=O)O[C@]12C
1 (≈ 1.31 µM)	16 (≈ 20.9 µM)	0.1 (≈ 0.131 µM)	> 128	0.015 (≈ 0.0196 µM)	0.015 (≈ 0.0196 µM)	16 (≈ 20.9 µM)	0.1 (≈ 0.131 µM)	1 (≈ 1.31 µM)	> 100	CC[C@H]1OC(=O)[C@H](C)C(=O)[C@H](C)[C@@H](O[C@@H]2O[C@H](C)C[C@H](N(C)C)[C@H]2O)[C@](C)(OC/C=C/c2ccc3ccccc3c2)C[C@@H](C)C(=O)[C@H](C)[C@H]2NC(=O)O[C@@]21C
0.25 (≈ 0.326 µM)	8 (≈ 10.4 µM)	0.1 (≈ 0.131 µM)	2 (≈ 2.61 µM)	0.03 (≈ 0.0392 µM)	0.03 (≈ 0.0392 µM)	> 128	0.1 (≈ 0.131 µM)	0.25 (≈ 0.326 µM)	> 100	CC[C@H]1OC(=O)[C@H](C)C(=O)[C@H](C)[C@@H](O[C@@H]2O[C@H](C)C[C@H](N(C)C)[C@H]2O)[C@](C)(OC/C=C/c2cccc3ncccc23)C[C@@H](C)C(=O)[C@H](C)[C@H]2NC(=O)O[C@@]21C
2 (≈ 2.9 µM)	128 (≈ 186 µM)	1.56 (≈ 2.26 µM)	64 (≈ 92.8 µM)	0.25 (≈ 0.362 µM)	1 (≈ 1.45 µM)	64 (≈ 92.8 µM)	1.56 (≈ 2.26 µM)	2 (≈ 2.9 µM)	> 100	CC[C@H]1OC(=O)[C@H](C)C(=O)[C@H](C)[C@@H](O[C@@H]2O[C@H](C)C[C@H](N(C)C)[C@H]2O)[C@](C)(OC/C=C/c2ccccc2)C[C@@H](C)C(=O)[C@H](C)[C@@H](O)[C@]1(C)O
		25 (≈ 40.5 µM)		6.2 (≈ 10.1 µM)		> 100	25 (≈ 40.5 µM)	12.5 (≈ 20.3 µM)	> 100	CC[C@H]1OC(=O)[C@H](C)C(=O)[C@H](C)[C@@H](O[C@@H]2O[C@H](C)C[C@H](N(C)C)[C@H]2O)[C@](C)(OCCN)C[C@@H](C)C(=O)[C@H](C)[C@@H](O)[C@]1(C)O
8 (≈ 13 µM)	> 128	12.5 (≈ 20.4 µM)	> 128		4 (≈ 6.52 µM)	> 128	50 (≈ 81.5 µM)	32 (≈ 52.1 µM)	> 100	C=CCO[C@]1(C)C[C@@H](C)C(=O)[C@H](C)[C@@H](O)[C@](C)(O)[C@@H](CC)OC(=O)[C@H](C)C(=O)[C@H](C)[C@H]1O[C@@H]1O[C@H](C)C[C@H](N(C)C)[C@H]1O
0.5 (≈ 0.641 µM)		0.05 (≈ 0.0641 µM)	32 (≈ 41 µM)	0.03 (≈ 0.0385 µM)	0.03 (≈ 0.0385 µM)	4 (≈ 5.13 µM)	0.05 (≈ 0.0641 µM)	0.25 (≈ 0.321 µM)	> 100	CC[C@H]1OC(=O)[C@H](C)C(=O)[C@H](C)[C@@H](O[C@@H]2O[C@H](C)C[C@H](N(C)C)[C@H]2O)[C@](C)(OCC2CC2c2cnc3ccccc3c2)C[C@@H](C)C(=O)[C@H](C)[C@H]2NC(=O)O[C@@]21C (some centres undefined)
